Source: ChEMBL document CHEMBL4152387, “Discovery of a Potent Grp94 Selective Inhibitor with Anti-Inflammatory Efficacy in a Mouse Model of Ulcerative Colitis” (J Med Chem, 2018)
Calls of active or inactive are those of the source. The calls are words filed in the database; no cut-off is given here.

Tests used:
[1] = Ratio of Kd for human His-tagged biotinylated HSP90alpha N-terminal domain (1 to 236 residues) to Kd for dog His-tagged biotinylated GRP94 N41 deletion mutant (69 to 337 residues)
[2] = target: Endoplasmin (Homo sapiens, UniProt P14625); experiment: Inhibition of GRP94 in human PANC1 cells assessed as down-regulation of integrin alphaL levels after 36 hrs by Western blot analysis; assay type: cell-based
In short: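 Panc-1 cells treated 36 h at indicated concentrations; cell surface protein extracted with a membrane-fractionation kit; Western blot for integrin α2 and αL with β-actin loading control, infrared fluorescent secondary detection.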

[3] = target: Heat shock protein HSP 90-alpha (Homo sapiens, UniProt P07900); experiment: Inhibition of HSP90alpha in human PANC1 cells assessed as akt degradation at 1 to 5 uM after 36 hrs by Western blot analysis; assay type: cell-based
In short: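 Panc-1 cells treated 36 h; total protein lysate with protease/phosphatase inhibitors; equal protein by BCA on SDS-PAGE, PVDF, Western blot for Hsp70 and Akt, β-actin loading control; AT13387 reference.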

[4] = system: Mus musculus; experiment: Anti-inflammatory activity in C57BL/6 mouse model of DSS-induced ulcerative colitis assessed reduction in disease activity index at 10 to 30 mg/kg, ip qd co-administrated with DSS measured until day 7 post dose; assay type: functional, organism-based
In short: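 Male C57BL/6 mice (20−22 g), n = 8 per group, 3% DSS in drinking water for 7 days with ip qd dosing at 10 or 30 mg/kg; vehicle for normal and disease controls. Body weight, stool consistency and rectal bleeding recorded daily; DAI scored from weight loss, stool consistency and stool blood.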

[5] = system: Mus musculus; experiment: Anti-inflammatory activity in C57BL/6 mouse model of DSS-induced ulcerative colitis assessed mortality at 10 mg/kg, ip qd co-administrated with DSS measured on day 7 post dose; assay type: functional, organism-based
In short: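 Male C57BL/6 mice (20−22 g), randomized, n = 8 per group; 3% DSS (36−50 KD) in drinking water for 7 days, with compound given ip once daily alongside; normal and disease controls received vehicle. Deaths counted at day 7.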

[6] = system: Mus musculus; experiment: Anti-inflammatory activity in C57BL/6 mouse model of DSS-induced ulcerative colitis assessed reduction in colon shortening at 10 to 30 mg/kg, ip qd co-administrated with DSS measured on day 7 post dose; assay type: functional, organism-based
In short: (§1)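 Male C57BL/6 mice (20−22 g), n = 8 per group, 3% DSS in drinking water 7 days plus ip qd dosing at 10 or 30 mg/kg; vehicle controls. Sacrificed at day 7, colons collected; colon length measured and H&E-stained colon sections examined.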

[7] = system: Mus musculus; experiment: Anti-inflammatory activity in C57BL/6 mouse model of DSS-induced ulcerative colitis assessed reduction in colonic tissue damage at 10 to 30 mg/kg, ip qd co-administrated with DSS measured on day 7 post dose; assay type: functional, organism-based; in short: as §1
[8] = system: Mus musculus; experiment: Anti-inflammatory activity in ip dosed C57BL/6 mouse model of DSS-induced ulcerative colitis assessed reduction in TNFalpha levels in serum co-administrated once daily with DSS measured on day 7 post dose by ELISA; assay type: functional, organism-based
In short: (§2)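 DSS colitis in male C57BL/6 mice (3% DSS in water, 7 days, ip qd co-dosing, vehicle controls). Serum and colons taken at sacrifice on day 7; colon homogenate supernatants and serum assayed for mouse TNFα and IL-6 by ELISA kits; n = 5 samples per group.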

[9] = system: Mus musculus; experiment: Anti-inflammatory activity in ip dosed C57BL/6 mouse model of DSS-induced ulcerative colitis assessed reduction in TNFalpha levels in colonic tissues co-administrated once daily with DSS measured on day 7 post dose by ELISA; assay type: functional, organism-based; in short: as §2
[10] = system: Mus musculus; experiment: Anti-inflammatory activity in ip dosed C57BL/6 mouse model of DSS-induced ulcerative colitis assessed reduction in IL6 levels in serum co-administrated once daily with DSS measured on day 7 post dose by ELISA; assay type: functional, organism-based; in short: as §2
[11] = system: Mus musculus; experiment: Anti-inflammatory activity in ip dosed C57BL/6 mouse model of DSS-induced ulcerative colitis assessed reduction in IL6 levels in colonic tissues co-administrated once daily with DSS measured on day 7 post dose by ELISA; assay type: functional, organism-based; in short: as §2
[12] = system: Mus musculus; experiment: Anti-inflammatory activity in C57BL/6 mouse model of DSS-induced ulcerative colitis assessed reduction in TLR9 expression in colonic tissues at 10 to 30 mg/kg, ip qd co-administrated with DSS measured on day 7 post dose; assay type: functional, organism-based
In short: (§3)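 DSS colitis in male C57BL/6 mice (3% DSS, 7 days, ip qd 10 or 30 mg/kg, vehicle controls); colons flash-frozen at day 7, homogenized in lysis buffer with protease/phosphatase inhibitors. Equal protein by BCA run on SDS-PAGE, PVDF, 1% BSA block, primary antibodies 37 °C 1 h then 4 °C overnight, DyLight 800 secondary, infrared scan; β-actin loading control.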

[13] = system: Mus musculus; experiment: Anti-inflammatory activity in C57BL/6 mouse model of DSS-induced ulcerative colitis assessed reduction in p65 expression in colonic tissues at 10 to 30 mg/kg, ip qd co-administrated with DSS measured on day 7 post dose; assay type: functional, organism-based; in short: as §3
[14] = system: Mus musculus; experiment: In-vivo inhibition of HSP90/HSP70 pathway in C57BL/6 mouse model of DSS-induced ulcerative colitis assessed as effect on Akt expression in colonic tissues at 10 to 30 mg/kg, ip qd co-administrated with DSS measured on day 7 post dose; assay type: organism-based; in short: as §3
[15] = system: Mus musculus; experiment: Subacute toxicity in C57BL/6 mouse assessed as body weight loss at 30 to 90 mg/kg, ip qd for 2 weeks measured every other day; assay type: organism-based; settings: in vivo, 336 h
[16] = system: Mus musculus; experiment: Subacute toxicity in C57BL/6 mouse assessed as behavioral abnormalities at 30 to 90 mg/kg, ip qd for 2 weeks; assay type: organism-based; settings: in vivo, 336 h
[17] = system: Mus musculus; experiment: Subacute toxicity in C57BL/6 mouse assessed as effect on spleen at 30 to 90 mg/kg, ip qd for 2 weeks by hematoxylin and eosin staining analysis; assay type: organism-based; settings: in vivo, 336 h
[18] = system: Mus musculus; experiment: Subacute toxicity in C57BL/6 mouse assessed as effect on kidneys at 30 to 90 mg/kg, ip qd for 2 weeks by hematoxylin and eosin staining analysis; assay type: organism-based; settings: in vivo, 336 h
[19] = species: Canis lupus familiaris; experiment: Binding affinity to dog GST-tagged GRP94 N41 deletion mutant (69 to 337 residues) expressed in Escherichia coli BL21star (DE3) at 40 uM by NMR based CPMG assay
[20] = species: Canis lupus familiaris; experiment: Binding affinity to dog His-tagged biotinylated GRP94 N41 deletion mutant (69 to 337 residues) expressed in Escherichia coli BL21star (DE3) assessed as association constant by biolayer interferometry
In short: (§4)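 His-tagged Grp94N biotinylated at one molar ratio in PBS pH 7.4, dialysed overnight, loaded at 400 nM on streptavidin biosensors after 10 min prewetting in PBS, 0.05% BSA, 0.01% Tween-20. Four compound concentrations in this buffer tested; binding recorded at 30 °C by biolayer interferometry.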

[21] = species: Canis lupus familiaris; experiment: Binding affinity to dog His-tagged biotinylated GRP94 N41 deletion mutant (69 to 337 residues) expressed in Escherichia coli BL21star (DE3) assessed as dissociation constant by biolayer interferometry; in short: as §4

Endoplasmin, sequence (P14625 whole entry): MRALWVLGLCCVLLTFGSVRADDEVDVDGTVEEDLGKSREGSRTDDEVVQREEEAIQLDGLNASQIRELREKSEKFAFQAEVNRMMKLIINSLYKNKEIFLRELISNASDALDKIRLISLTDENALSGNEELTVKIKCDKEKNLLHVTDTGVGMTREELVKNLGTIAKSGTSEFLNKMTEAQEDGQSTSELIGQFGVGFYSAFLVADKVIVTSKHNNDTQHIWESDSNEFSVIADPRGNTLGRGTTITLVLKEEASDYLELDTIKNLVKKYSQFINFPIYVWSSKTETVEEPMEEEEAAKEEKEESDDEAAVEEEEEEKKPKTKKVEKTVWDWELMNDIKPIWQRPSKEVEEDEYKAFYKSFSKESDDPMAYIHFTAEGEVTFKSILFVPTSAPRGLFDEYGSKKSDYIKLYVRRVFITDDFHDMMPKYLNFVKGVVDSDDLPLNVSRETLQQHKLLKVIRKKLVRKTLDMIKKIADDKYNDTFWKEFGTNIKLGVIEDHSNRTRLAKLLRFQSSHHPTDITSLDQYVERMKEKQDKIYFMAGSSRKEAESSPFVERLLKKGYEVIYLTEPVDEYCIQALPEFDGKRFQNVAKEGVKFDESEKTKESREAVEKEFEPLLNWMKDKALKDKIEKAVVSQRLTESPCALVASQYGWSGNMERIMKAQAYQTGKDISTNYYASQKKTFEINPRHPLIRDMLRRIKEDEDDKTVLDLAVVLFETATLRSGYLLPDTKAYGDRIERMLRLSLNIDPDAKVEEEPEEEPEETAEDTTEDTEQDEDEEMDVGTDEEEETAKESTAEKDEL

## CC(C)c1ccc(-c2ccc(N[C@H]3CC[C@H](O)CC3)c(C(N)=O)c2)cc1
[1]
  Ratio: > 1000
[2]
  inhibition: Dose-dependent effect
[3]
  inhibition (INH): Not Active
[4]
  Activity: Active
[5]
  Activity: inactive
[6]
  Activity: inactive
[7]
  Activity: inactive
[8]
  Activity: Dose-dependent effect
[9]
  Activity: Dose-dependent effect
[10]
  Activity: Dose-dependent effect
[11]
  Activity: Dose-dependent effect
[12]
  Activity: Active
[13]
  Activity: Active
[14]
  Activity: Non-Toxic
[15]
  Activity: Non-Toxic
[16]
  Activity: Non-Toxic
[17]
  Activity: Non-Toxic
[18]
  Activity: Non-Toxic
[19]
  Activity: Active
[20]
  K: 6.38 ×10⁵ /M/s
[21]
  K: 1.25 ×10⁻² /s
